In ChEMBL document CHEMBL2321860, “2-Arylpyrazolo[4,3-d]pyrimidin-7-amino derivatives as new potent and selective human A3 adenosine receptor antagonists. Molecular modeling studies and pharmacological evaluation” (J Med Chem, 2013):
Calls of active or inactive are those of the source. The calls are words filed in the database; no cut-off is given here.

Columns and labels:
[1] = molecular target: T1, Adenosine receptor A2a (Homo sapiens, UniProt P29274); test: Displacement of [3H]ZM241385 from human A2A adenosine receptor expressed in CHO cells after 60 mins by scintillation counting analysis; format: cell-based
T1 sequence (P29274 whole entry): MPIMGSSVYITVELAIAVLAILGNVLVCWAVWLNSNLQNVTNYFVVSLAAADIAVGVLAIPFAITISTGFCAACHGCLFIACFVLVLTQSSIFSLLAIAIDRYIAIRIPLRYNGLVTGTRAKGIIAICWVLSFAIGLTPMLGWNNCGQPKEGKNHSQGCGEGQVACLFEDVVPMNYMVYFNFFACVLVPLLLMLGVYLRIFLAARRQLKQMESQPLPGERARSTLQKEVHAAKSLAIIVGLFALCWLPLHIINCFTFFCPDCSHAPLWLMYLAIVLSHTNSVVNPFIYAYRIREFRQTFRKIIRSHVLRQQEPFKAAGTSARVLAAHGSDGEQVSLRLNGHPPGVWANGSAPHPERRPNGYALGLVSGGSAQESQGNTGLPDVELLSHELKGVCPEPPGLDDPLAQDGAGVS
Outline: (§1)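 Human A2A CHO membranes (50 μg protein) incubated with 1 nM [3H]ZM-241385 in 50 mM Tris-HCl, 10 mM MgCl2, pH 7.4, for 60 min at 4 °C, using 6–8 concentrations or 1 μM for % inhibition. Nonspecific binding defined with 1 μM ZM-241385. Ki via Cheng–Prusoff, mean SEM of four assays in duplicate.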

[2] = molecular target: T2, Adenosine receptor A3 (Homo sapiens) (UniProt P0DMS8); test: Displacement of [125I]AB-MECA from human A3 adenosine receptor expressed in CHO cells at 1 uM after 60 mins by scintillation counting analysis; format: cell-based
T2 sequence (whole entry): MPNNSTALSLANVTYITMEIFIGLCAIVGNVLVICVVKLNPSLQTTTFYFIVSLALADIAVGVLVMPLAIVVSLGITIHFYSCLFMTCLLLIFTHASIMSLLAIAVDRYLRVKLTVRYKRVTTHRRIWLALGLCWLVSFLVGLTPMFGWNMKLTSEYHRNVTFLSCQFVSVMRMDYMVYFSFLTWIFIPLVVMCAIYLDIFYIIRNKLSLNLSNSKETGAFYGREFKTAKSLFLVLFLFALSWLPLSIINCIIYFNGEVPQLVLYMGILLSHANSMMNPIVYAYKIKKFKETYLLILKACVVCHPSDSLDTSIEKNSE
Outline: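 Human A3 CHO membranes (50 μg protein) incubated with 0.5 nM [125I]AB-MECA in 50 mM Tris-HCl, 10 mM MgCl2, 1 mM EDTA, pH 7.4, for 60 min at 37 °C. Nonspecific binding defined with 1 μM AB-MECA. Filtration then counting. Output is % inhibition at 1 μM.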

[3] = molecular target: T3, Adenosine receptor A1 (Homo sapiens, UniProt P30542); test: Displacement of [3H]DPCPX from human A1 adenosine receptor expressed in CHO cells after 120 mins by scintillation counting analysis; format: cell-based
T3 sequence (P30542 whole entry): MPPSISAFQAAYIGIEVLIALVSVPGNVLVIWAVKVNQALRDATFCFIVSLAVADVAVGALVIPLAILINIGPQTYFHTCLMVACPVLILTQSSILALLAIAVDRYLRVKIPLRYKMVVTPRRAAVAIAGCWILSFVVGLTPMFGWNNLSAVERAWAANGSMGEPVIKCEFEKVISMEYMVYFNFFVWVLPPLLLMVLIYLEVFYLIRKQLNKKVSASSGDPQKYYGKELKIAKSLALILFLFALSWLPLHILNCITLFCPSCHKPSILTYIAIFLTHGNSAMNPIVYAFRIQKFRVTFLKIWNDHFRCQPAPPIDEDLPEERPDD

[4] = molecular target: T4, Adenosine receptor A2b (Homo sapiens, UniProt P29275); test: Inhibition of human A2B adenosine receptor transfected in CHO cells assessed as inhibition of NECA-induced cyclic AMP production after 10 mins by competitive protein binding assay; format: cell-based
T4 sequence (P29275 whole entry): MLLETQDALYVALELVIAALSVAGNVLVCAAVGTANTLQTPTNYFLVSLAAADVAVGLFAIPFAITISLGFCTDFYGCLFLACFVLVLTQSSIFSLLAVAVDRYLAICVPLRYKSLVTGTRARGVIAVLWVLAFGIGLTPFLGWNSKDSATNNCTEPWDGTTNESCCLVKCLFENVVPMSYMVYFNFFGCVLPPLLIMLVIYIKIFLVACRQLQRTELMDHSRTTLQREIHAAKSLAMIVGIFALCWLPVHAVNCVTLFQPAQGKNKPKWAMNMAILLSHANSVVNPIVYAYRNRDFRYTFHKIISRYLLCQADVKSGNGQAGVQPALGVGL
Outline: (§2)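 Human A2B CHO cells (1 × 10⁶/assay) preincubated 10 min at 37 °C in buffer with adenosine deaminase (2 IU/mL) and Ro 20-1724. Antagonist inhibition of 200 nM NECA-stimulated cAMP measured; reaction stopped with TCA. cAMP quantified by [3H]cAMP competition with adrenal binding protein. IC50 by sigmoid fit, mean SEM of four experiments; % inhibition at 1 μM.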

[5] = test system: Astrocyte; test: Antiapoptotic activity against Sprague-Dawley rat astrocytes assessed as reduction of oxaliplatin-induced caspase-3 activity at 1 uM after 4 hrs by fluorimetric assay; format: functional, cell-based
Outline: (§3)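 Primary cortical astrocytes from newborn (P1–P3) rats, GFAP-positive, used 21 days after isolation and serum-starved overnight. Cells were exposed to 100 μM oxaliplatin for 4 h with test compound co-incubated. Lysates were incubated with 0.025 mM Z-DEVD-R110 at 25 °C for 30 min and read by fluorescence (ex 496/em 520 nm). Output is % of untreated control, mean SEM.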

[6] = molecular target: T5, Adenosine receptor A1 (Homo sapiens) (UniProt P30542); test: Displacement of [3H]DPCPX from human A1 adenosine receptor expressed in CHO cells at 1 uM after 120 mins by scintillation counting analysis; format: cell-based
T5 sequence (whole entry): T3 sequence (P30542 whole entry)

[7] = test system: HT-29; test: Antiapoptotic activity against human HT-29 cells assessed as cell viability at 10 uM after 48 hrs by MTT assay in presence of 1 uM oxaliplatin (reference value: 94.9 +/- 1.3%); format: functional
Outline: (§4)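 HT-29 cells in DMEM high glucose with 20% FBS, grown to confluence and serum-starved overnight. Cells were treated for 48 h with oxaliplatin (0.3–100 μM) with or without 10 μM test compound. Viability was read as MTT reduction (1 mg/mL, 2 h, 37 °C), formazan in DMSO, absorbance 580 nm. Output is % of control, quadruplicate on at least three cell batches.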

[8] = molecular target: T1, Adenosine receptor A2a; test: Displacement of [3H]ZM241385 from human A2A adenosine receptor expressed in CHO cells at 1 uM after 60 mins by scintillation counting analysis; format: cell-based; outline: as §1
[9] = test system: HT-29; test: Antiapoptotic activity against human HT-29 cells assessed as cell viability at 10 uM after 48 hrs by MTT assay in presence of 3 uM oxaliplatin (reference value: 92.3 +/- 1.0%); format: functional; outline: as §4
[10] = molecular target: T6, Adenosine receptor A3 (Rattus norvegicus) (UniProt P28647); test: Displacement of [125I]AB-MECA from rat A3 adenosine receptor expressed in HEK293 cells at 1 uM after 60 mins by scintillation counting analysis; format: cell-based
T6 sequence (whole entry): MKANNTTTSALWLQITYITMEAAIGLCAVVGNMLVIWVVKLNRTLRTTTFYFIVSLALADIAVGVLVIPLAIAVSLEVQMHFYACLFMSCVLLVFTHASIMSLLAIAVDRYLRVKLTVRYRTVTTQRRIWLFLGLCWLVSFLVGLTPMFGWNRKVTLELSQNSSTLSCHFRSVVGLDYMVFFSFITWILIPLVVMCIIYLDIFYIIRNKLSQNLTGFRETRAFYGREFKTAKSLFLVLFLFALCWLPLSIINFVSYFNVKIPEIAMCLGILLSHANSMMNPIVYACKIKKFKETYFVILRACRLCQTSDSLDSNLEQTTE
Outline: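 Rat A3 receptor in HEK293 membranes (10 μg protein) incubated with 0.5 nM [125I]AB-MECA in 50 mM Tris-HCl, 10 mM MgCl2, 1 mM EDTA, pH 7.4, for 60 min at 37 °C. Nonspecific binding defined with 1 μM AB-MECA. Filtration then scintillation counting. Output is % inhibition at 1 μM.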

[11] = test system: HT-29; test: Antiapoptotic activity against human HT-29 cells assessed as cell viability at 10 uM after 48 hrs by MTT assay in presence of 100 uM oxaliplatin (reference value: 52.2 +/- 0.5%); format: functional; outline: as §4
[12] = molecular target: T7, Adenosine receptor A3 (Homo sapiens, UniProt P0DMS8); test: Inhibition of human A3 adenosine receptor transfected in CHO cells assessed as inhibition of forskolin-induced cyclic AMP production after 10 mins by competitive protein binding assay in presence of CI-IB-MECA; format: functional, cell-based
T7 sequence (P0DMS8 whole entry): T2 sequence (whole entry)
Outline: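 Human A3 CHO cells (1 × 10⁶/assay) preincubated 10 min at 37 °C with adenosine deaminase and Ro 20-1724. Antagonist potency measured against 100 nM Cl-IB-MECA-mediated inhibition of 1 μM forskolin-stimulated cAMP. cAMP quantified by [3H]cAMP competition binding. IC50 by sigmoid regression, mean SEM of four experiments.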

[13] = test system: HT-29; test: Antiapoptotic activity against human HT-29 cells assessed as cell viability at 10 uM after 48 hrs by MTT assay in presence of 30 uM oxaliplatin (reference value: 81.9 +/- 0.9%); format: functional; outline: as §4
[14] = test system: Astrocyte; test: Antiapoptotic activity against Sprague-Dawley rat astrocytes assessed as reduction of oxaliplatin-induced caspase-3 activity at 0.1 to 10 uM after 4 hrs by fluorimetric assay; format: functional, cell-based; outline: as §3
[15] = molecular target: T8, Adenosine receptor A2b (Homo sapiens) (UniProt P29275); test: Inhibition of human A2B adenosine receptor transfected in CHO cells assessed as inhibition of NECA-induced cyclic AMP production at 1 uM after 10 mins by competitive protein binding assay; format: cell-based; outline: as §2
T8 sequence (whole entry): T4 sequence (P29275 whole entry)

[16] = test system: HT-29; test: Antiapoptotic activity against human HT-29 cells assessed as cell viability at 10 uM after 48 hrs by MTT assay in presence of 10 uM oxaliplatin (reference value: 87.2 +/- 0.9%); format: functional; settings: HT-29, 48 h, read-out: Activity; outline: as §4
[17] = molecular target: T7, Adenosine receptor A3; test: Displacement of [125I]AB-MECA from human A3 adenosine receptor expressed in CHO cells after 60 mins by scintillation counting analysis; format: cell-based
[18] = test system: HT-29; test: Antiapoptotic activity against human HT-29 cells assessed as cell viability at 10 uM after 48 hrs by MTT assay in presence of 0.3 uM oxaliplatin (reference value: 97.6 +/- 0.9%); format: functional; outline: as §4

Ki [1] [nM]	inhibition [2] [%]	Ki [3] [nM]	IC50 [4] [nM]	Activity [5]	inhibition [6] [%]	inhibition [8] [%]	inhibition [10] [%]	IC50 [12] [nM]	Activity [14]	inhibition [15] [%]	Ki [17] [nM]	Structure (SMILES)	Activity [7] [%]	Activity [9] [%]	Activity [11] [%]	Activity [13] [%]	viability at 10 µM [16] [%]	Activity [18] [%]
246	40	70	320	–	–	–	–	–	–	–	–	Cc1nc(N)c2nn(-c3ccccc3)cc2n1	–	–	–	–	–	–
–	–	–	–	Active	29	18	3	80	Active	2	24	COc1ccc(-n2cc3nc(-c4ccccc4)nc(NC(=O)Cc4ccccc4)c3n2)cc1	90.2	86.6	54.8	78.8	82.2	95.1
110	39	150	420	–	–	–	–	–	–	–	–	Nc1nc(Cc2ccccc2)nc2cn(-c3ccccc3)nc12	–	–	–	–	–	–
325	48	75	440	–	–	–	–	–	–	–	–	Nc1nc(-c2ccccc2)nc2cn(-c3ccccc3)nc12	–	–	–	–	–	–
